Sampled rows, rich in hits. Any-hit rate of the full collection: about 4.9%.
STAT3 inh: reduces IL-6 driven STAT3 reporter signal | U3A cells, IL-6 STAT3-luciferase reporter, luminescence; host cell line lacks STAT1 | inhibition, % at 5.5 µM | 190,000 tested, 0.89% active | AID 862;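 active means inhibition above the mean inhibition across all screened compounds plus 3 SD, cut at about 44% in these data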
NF-kB expr up: NF-kB expression increase, human neuronal cells; NF-kB reporter expression; active compounds read high; fold change at 12.5 µM; 190,000 tested, 1.6% active; in the data active means fold change above about 3.3
STAT1 inh: inhibitors of IFN-gamma induced STAT1 signaling; NIH 3T3 STAT1-luciferase reporter, luminescence; 200,000 tested, 0.35% active; inhibition, % at 5.5 µM;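 active means inhibition above a set limit, the mean inhibition across all tested compounds plus 3 SD, cut at about 34% in these data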
STAT1 activator: increases IFN-gamma driven STAT1 reporter signal | 200,000 tested, 2.6% active | activation (% of control), % at 5.5 µM | AID 932 | NIH 3T3 STAT1-luciferase reporter, luminescence; 100% = IFN-gamma alone, no compound;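 active means activation above the screen-wide mean activation plus 3 SD, cut at about 130% in these data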
APP 5'UTR act: APP 5'UTR luciferase reporter activation. 190,000 tested, 1% active. AID 1276. activation, % at 2 µM. SH-SY5Y APP 5'UTR luciferase reporter, luminescence; zero percent = DMSO vehicle wells;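 active means activation above a set limit, based on mean plus 3 SD of controls, cut at about 140% in these data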
STAT3 act: STAT3 signaling activation; U3A cells, IL-6 STAT3-luciferase reporter, luminescence; 100% = signal with IL-6 EC80 alone; activation (% of control), % at 5.6 µM; 190,000 tested, 0.91% active;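 active means activation above the screen-wide mean of compound activation plus 3 SD, cut at about 130% in these data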
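Material: STAT3-luciferase reporter U3A cells. Controls: IL-6-treated wells, 100% activation. Read-out: % activation versus median of IL-6-stimulated wells. Probe or stimulus: IL-6 stimulus at 33 ng/mL final. Timing: compound 1 h, then IL-6 6 h at 37 °C. Signal: reporter luminescence signal.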
STAT1 act conf: STAT1 activation, confirmation assay | shares compounds with STAT1 activator | NIH 3T3 STAT1-luciferase reporter, IFN-gamma potentiation, luminescence; 100% = IFN-gamma EC80 alone, no compound | activation (% of control), % at 5.7 µM | 1,200 tested, 97% active | AID 1262;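 active means activation above a set limit carried over from the earlier primary STAT1 screen, cut at about 140% in these data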
NFkB act: activates NF-kappaB, counter-screen to STAT1 activators; shares compounds with STAT1 activator; HEK293T NF-kB luciferase reporter, TNF-alpha stimulated, luminescence; 100% = TNF-alpha with vehicle only; activation (% of control), % at 5.7 µM; 1,200 tested, 43% active;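 active means activation above the mean of solvent-only control wells plus 3 SD, set per campaign, cut at about 130% in these data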;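 further: TNF-alpha given at a submaximal dose yielding about 80% of full reporter signal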
STAT3 act STAT1c: counter-screen for STAT1 activators: human STAT3 activation; U3A cells STAT3-luciferase reporter, IL-6, luminescence; cells lack STAT1; 100 = IL-6 alone, no compound effect; activation (% of control), % at 5.7 µM; shares compounds with STAT1 activator; 1,200 tested, 46% active;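 active means activation above the solvent-only control well mean plus 3 SD, set per plate batch, cut at about 110% in these data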;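 further: higher means more STAT3 reporter activation so hits are non-selective activators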
Numbers stand for hits; n = inactive; x = no result given.

SMILES	STAT3 inh	NF-kB expr up	STAT1 inh	STAT1 activator	APP 5'UTR act	STAT3 act	STAT1 act conf	NFkB act	STAT3 act STAT1c
CCOC(=O)c1cnc(SCc2ccccc2)nc1N	n	9	n	158	146	n	212	135	n
COc1ccc(C(c2nnnn2CCc2ccccc2)N2CCN(C3CCCC3)CC2)cc1OC (centres undefined)	n	n	n	n	n	n	x	x	x
CNC(=O)c1cc2c(s1)CCCCCC2	n	n	n	n	n	n	x	x	x
Clc1ccc(-n2ncc3c(N4CCCC4)ncnc32)cc1	n	n	n	184	161	n	207	n	n
COc1ccc(OC)c(-c2csc(NC(=O)Cc3cccs3)n2)c1	n	n	n	n	n	n	x	x	x
OC1CCCN(c2c3c(nc4cc(-c5cccc(F)c5)nn24)CCCC3)C1 (centres undefined)	n	n	n	158	n	n	166	n	116
CCC1=Nc2cc(C(=O)NCCCOC)ccc2Sc2ccccc21	n	n	n	n	n	n	x	x	x
O=C1NC(=O)c2cc(NC(=O)C3COc4ccccc4O3)ccc21 (centres undefined)	n	n	n	n	n	n	x	x	x
N#Cc1c(NC(=O)c2ccccc2)sc2c1CCC2	n	3.8	n	169	n	n	191	n	n
CS(=O)(=O)N1N=C(c2ccc(Br)cc2)CC1c1ccc2c(c1)OCO2 (centres undefined)	n	5.45	n	154.6	n	n	202.9	135.5	124.7
CCOC(=O)CSc1nc2cc3c(cc2cc1C#N)OCCO3	n	n	n	174	181	n	293	143	123
Cc1cccnc1NC(=S)Nc1ccc(Br)cc1Cl	n	n	n	154	n	n	198	143	n
COc1ccc(-c2nc3ccccc3c(=O)o2)cc1OC	n	n	n	n	n	n	x	x	x
c1csc(-c2ccnc3ncnn23)c1	n	n	n	n	n	n	x	x	x
O=C(/C=C\Nc1ccc(Br)cc1)c1cccnc1	n	8.8	n	162	210	n	198	n	n
N/C(=N\OC(=O)c1cccs1)c1ccccc1	n	n	n	156.1	n	n	161.5	n	n
COc1ccc(C2=NN(C(C#N)c3ccc(OC)cc3)C(c3ccccc3)C2)cc1 (centres undefined)	n	6	n	172	n	n	n	n	n
COc1ccc(-c2cc(=O)c3cc(OC)ccc3[nH]2)cc1	n	4.7	n	153	n	n	165	n	n
CC(=O)Cc1nsc(Nc2ccc(C)cc2)n1	n	n	n	156	n	n	190	137	122
Cc1cc(C(=O)Nc2sc3c(c2C#N)CCC(C)C3)cs1 (centres undefined)	n	n	n	152	n	n	199	141	114
O=C(O)c1[nH]c2ccccc2c1C=NCc1ccccc1Cl	n	n	n	n	n	n	x	x	x
Cc1cccc2nc(COc3ccc(-c4ccccc4)cc3)cn12	n	n	n	163	n	n	168	n	115
Cc1ccnc2nc(C(=O)OCC(=O)NC(=O)NCc3ccco3)nn12	n	n	n	n	n	n	x	x	x
CCC(=O)Nc1ccc2c(c1)ncn2-c1ccc(C)cc1	n	n	n	162	n	n	183	136	135
Cc1ccc(-c2nc(Nc3ccccc3)n[nH]2)cc1	n	10.1	n	193.2	188.1	n	290.2	153.1	121.7
SMILES	STAT3 inh	NF-kB expr up	STAT1 inh	STAT1 activator	APP 5'UTR act	STAT3 act	STAT1 act conf	NFkB act	STAT3 act STAT1c
Cc1cccc(NC(=S)NC(NC(=O)OCc2ccccc2)C(Cl)(Cl)Cl)c1 (centres undefined)	n	n	n	n	n	n	x	x	x
c1ccc(-c2cn3nc(-c4ccccc4)cnc3n2)cc1	n	4.1	n	155	172	n	212	n	n
CCCCNc1nc(N)nc(-c2cc(Cl)ccc2O)n1	n	n	n	178	155	n	230	145	154
CC1CCN(c2ncnc3c2cnn3-c2ccccc2)CC1	n	4.5	n	154	x	n	246	136	n
COc1ccc(/C(N)=N/OC(=O)c2cccs2)cc1OC	n	n	n	159.0	n	n	140.1	n	n
CN(CC(=O)Nc1ccncc1)S(=O)(=O)c1ccc(Br)cc1	n	n	n	n	n	n	x	x	x
Cc1ccc(CNC(=O)CSCc2cccc(F)c2)cc1	n	n	n	n	n	n	x	x	x
Cc1csc2cc(-c3cccc([N+](=O)[O-])c3)c(-c3cccc([N+](=O)[O-])c3)c[n+]12	n	n	n	n	n	n	x	x	x
Cc1ccc(-c2nc(C=Nc3ccccc3)c(O)o2)cc1	n	n	n	n	n	n	x	x	x
CC(C)(C)n1ncc2c(=O)n(CC(=O)Nc3ccc(Cl)cc3)cnc21	n	n	n	n	n	n	x	x	x
COc1ccccc1CNC(=O)[C@@H]1CCCN1S(=O)(=O)c1ccc(C)cc1	n	n	n	n	n	n	x	x	x
COc1ccc(S(=O)(=O)N2CCOCC2)cc1NC(=O)Cn1nnc2ccccc2c1=O	n	n	n	n	n	n	x	x	x
O=C(Cc1nc(=O)c2ccccc2s1)Nc1ccccc1	n	5.8	n	157	189	n	274	145	122
COc1ccc(F)cc1S(=O)(=O)NC1CCCC1	n	n	n	n	n	n	x	x	x
CC(Cl)C(=O)NNC(=O)CNS(=O)(=O)c1ccccc1 (centres undefined)	n	n	n	n	n	n	x	x	x
C=CCOn1c(=O)c(-c2cc3ccccc3o2)[n+]([O-])c2ccccc21	n	n	n	n	n	n	x	x	x
Cc1occc1C(=O)NNC(=O)c1ccc(Br)o1	n	n	n	n	n	n	x	x	x
Cc1c(NC(=O)CN2CCN(c3cccc(Cl)c3)CC2)c(=O)n(-c2ccccc2)n1C	n	n	n	n	n	n	x	x	x
O=C(O)c1ccc(/C=N/Nc2ccc(C(F)(F)F)cn2)cc1	n	3.9	n	155	138	n	210	n	124
